The target in data set [1] is T1, Insulin-like growth factor 1 receptor (Homo sapiens, UniProt P08069). Put plainly: Inhibition of human recombinant GST-IGF1R activity.
Data set [2] concerns the target T1, Insulin-like growth factor 1 receptor. Put plainly: Inhibition of IGF1-stimulated phosphorylation of human recombinant IGF1R expressed in NIH3T3 cells. It is filed as cell-based.
Data set [3] can be described thus: Cmax in CD1 mouse at 50 mg/kg, po. Type of data set: ADME, organism-based. Details: dose 50 mg/kg, route oral. To be noted: in vivo. A digest of the protocol:
(§1)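 Female CD-1 mice, 6–10 weeks old, received a single 1 mg/kg IV tail-vein dose or a single 50 mg/kg oral gavage dose. The oral vehicle varied by compound: 30:70 PEG-400:WFI with Labrafil, 50:50 PEG-400:WFI, or 50:50 PEG-400:5% citric acid. Three animals were sacrificed per timepoint and blood was taken into EDTA by cardiac puncture. Plasma (1500g, 10 min) was methanol-precipitated and analysed by HPLC-MS/MS against spiked mouse-plasma calibrants. Parameters came from non-compartmental analysis of median (n=3) concentrations.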

A short description of data set [4]: AUC (0 to infinity) in CD1 mouse at 50 mg/kg, po. It is filed as ADME, organism-based. Also noted: time infinity, dose 50 mg/kg, route oral. To be noted: plasma. A digest of the protocol:
as §1

The nature of data set [5]: Oral bioavailability in CD1 mouse at 50 mg/kg, po. Type of data set: ADME, organism-based. The note with it: in vivo. A digest of the protocol:
as §1

Data set [6] can be described thus: Half life in CD1 mouse at 1 mg/kg, iv. It is filed as ADME, organism-based. Details: dose 1 mg/kg, route intravenous. To be noted: in vivo. A digest of the protocol:
as §1

In data set [7] the target is Tyrosine-protein kinase ABL1 (Homo sapiens) (UniProt P00519). Put plainly: Inhibition of Abl at 10 uM. A digest of the protocol:
(§2)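 Radiometric kinase profiling was run as an outsourced panel on recombinant purified enzymes.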

The species named for data set [8] is Homo sapiens. Put plainly: Inhibition of Cdk2/Cyclin A at 10 uM. In a few lines: as §2
The species entered for data set [9] is Homo sapiens. Put plainly: Inhibition of Cdk2/Cyclin E at 10 uM. In a few lines:
as §2

The target of data set [10] is Serine/threonine-protein kinase Chk2 (Homo sapiens) (UniProt O96017). Description: Inhibition of Chk2 at 10 uM. In a few lines: as §2
Serine/threonine-protein kinase Chk2 (Homo sapiens), sequence (O96017 whole entry): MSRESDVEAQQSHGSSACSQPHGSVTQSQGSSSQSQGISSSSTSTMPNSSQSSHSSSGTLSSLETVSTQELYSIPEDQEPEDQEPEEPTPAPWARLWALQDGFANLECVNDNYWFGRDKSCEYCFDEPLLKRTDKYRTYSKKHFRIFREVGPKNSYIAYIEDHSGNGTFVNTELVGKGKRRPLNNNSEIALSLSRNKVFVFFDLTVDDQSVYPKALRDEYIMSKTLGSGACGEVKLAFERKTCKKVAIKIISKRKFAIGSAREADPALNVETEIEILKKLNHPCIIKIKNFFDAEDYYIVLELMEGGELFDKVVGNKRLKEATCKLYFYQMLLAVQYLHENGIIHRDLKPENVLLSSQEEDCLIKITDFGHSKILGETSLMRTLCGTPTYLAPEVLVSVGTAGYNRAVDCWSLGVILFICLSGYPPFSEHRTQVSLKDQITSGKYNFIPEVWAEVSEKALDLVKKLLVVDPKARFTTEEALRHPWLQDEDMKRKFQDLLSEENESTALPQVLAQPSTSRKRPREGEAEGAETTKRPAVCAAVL
Data set [11] is filed under the species Homo sapiens. Description: Inhibition of PKA at 10 uM. A digest of the protocol: as §2
In data set [12] the target is Tyrosine-protein kinase Fes/Fps (Homo sapiens) (UniProt P07332). Description: Inhibition of Fes at 10 uM. A digest of the protocol:
as §2

Data set [13] deals with Casein kinase II subunit alpha (Homo sapiens) (UniProt P68400). Description: Inhibition of CK2 at 10 uM. A digest of the protocol: as §2
Casein kinase II subunit alpha (Homo sapiens), sequence (P68400 whole entry, looked up): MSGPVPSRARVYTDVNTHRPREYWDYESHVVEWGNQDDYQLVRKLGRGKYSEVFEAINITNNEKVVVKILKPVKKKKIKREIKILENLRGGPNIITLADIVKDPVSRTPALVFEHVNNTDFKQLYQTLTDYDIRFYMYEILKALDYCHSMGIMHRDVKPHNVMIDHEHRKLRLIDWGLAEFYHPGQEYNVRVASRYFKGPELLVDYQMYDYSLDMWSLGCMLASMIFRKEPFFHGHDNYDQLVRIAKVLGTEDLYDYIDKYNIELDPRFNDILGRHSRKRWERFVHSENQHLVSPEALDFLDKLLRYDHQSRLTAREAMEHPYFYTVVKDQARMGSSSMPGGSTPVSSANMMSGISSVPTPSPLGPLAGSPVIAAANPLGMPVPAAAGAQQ
Data set [14] addresses RAF proto-oncogene serine/threonine-protein kinase (Homo sapiens) (UniProt P04049). Put plainly: Inhibition of c-Raf at 10 uM. A digest of the protocol:
as §2

The target in data set [15] is T2, Inhibitor of nuclear factor kappa-B kinase subunit beta (Homo sapiens) (UniProt O14920).
T2 sequence (whole entry): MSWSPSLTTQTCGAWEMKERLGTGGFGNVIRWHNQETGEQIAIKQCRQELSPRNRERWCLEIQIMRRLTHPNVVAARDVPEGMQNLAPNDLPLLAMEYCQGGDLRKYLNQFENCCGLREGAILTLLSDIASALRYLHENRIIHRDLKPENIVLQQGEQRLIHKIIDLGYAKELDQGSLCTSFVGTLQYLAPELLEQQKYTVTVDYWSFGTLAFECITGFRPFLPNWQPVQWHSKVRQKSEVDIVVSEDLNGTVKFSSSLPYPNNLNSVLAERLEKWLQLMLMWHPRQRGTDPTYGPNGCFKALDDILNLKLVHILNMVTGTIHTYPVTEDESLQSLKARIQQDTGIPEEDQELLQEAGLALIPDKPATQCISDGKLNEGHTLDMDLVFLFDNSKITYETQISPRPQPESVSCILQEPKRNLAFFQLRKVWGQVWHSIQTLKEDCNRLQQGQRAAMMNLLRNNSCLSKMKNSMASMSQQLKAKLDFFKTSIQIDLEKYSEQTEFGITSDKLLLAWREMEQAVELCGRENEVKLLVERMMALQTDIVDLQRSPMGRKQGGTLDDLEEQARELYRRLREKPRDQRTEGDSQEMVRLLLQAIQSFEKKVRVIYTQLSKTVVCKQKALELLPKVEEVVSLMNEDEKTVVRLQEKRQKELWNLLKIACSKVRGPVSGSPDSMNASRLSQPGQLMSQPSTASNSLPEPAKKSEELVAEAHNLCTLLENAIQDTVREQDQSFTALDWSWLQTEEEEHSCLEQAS
Put plainly: Inhibition of IKK-beta at 10 uM. In a few lines: as §2

Data set [16] addresses Ribosomal protein S6 kinase beta-1 (Homo sapiens) (UniProt P23443). Put plainly: Inhibition of p70S6K at 10 uM. A digest of the protocol:
as §2

The target of data set [17] is Platelet-derived growth factor receptor beta (Homo sapiens) (UniProt P09619). Put plainly: Inhibition of PDGFRbeta at 10 uM. A digest of the protocol: as §2
The species entered for data set [18] is Homo sapiens. Description: Inhibition of PKBalpha at 10 uM. A digest of the protocol: as §2
For data set [19], the target named is Protein kinase C alpha type (Homo sapiens) (UniProt P17252). Description: Inhibition of PKCalpha at 10 uM. In a few lines:
as §2

The target in data set [20] is 3-phosphoinositide-dependent protein kinase 1 (PDPK1) (Homo sapiens) (UniProt O15530). Put plainly: Inhibition of PDK1 at 10 uM.
In data set [21] the target is Mitogen-activated protein kinase 1 (ERK2) (Homo sapiens) (UniProt P28482). Put plainly: Inhibition of MAPK2 at 10 uM.
Mitogen-activated protein kinase 1 (ERK2) (Homo sapiens), sequence (P28482 whole entry, looked up): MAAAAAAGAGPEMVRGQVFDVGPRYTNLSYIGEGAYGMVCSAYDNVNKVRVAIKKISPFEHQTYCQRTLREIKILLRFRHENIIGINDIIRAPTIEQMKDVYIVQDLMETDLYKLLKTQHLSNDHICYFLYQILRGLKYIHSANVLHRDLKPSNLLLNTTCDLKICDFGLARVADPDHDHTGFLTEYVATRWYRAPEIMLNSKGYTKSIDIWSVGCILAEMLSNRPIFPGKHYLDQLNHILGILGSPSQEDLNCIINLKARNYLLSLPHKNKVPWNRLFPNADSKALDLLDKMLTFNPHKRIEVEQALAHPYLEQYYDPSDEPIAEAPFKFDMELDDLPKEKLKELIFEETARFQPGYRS

Data on eight compounds can be found in ChEMBL document CHEMBL1139042, “1,3-Disubstituted-imidazo[1,5-a]pyrazines as insulin-like growth-factor-I receptor (IGF-IR) inhibitors” (Bioorg Med Chem Lett, 2007).

The IC50 is the concentration that gives 50% inhibition. For orientation: Cmax means the highest concentration seen after dosing. As a reminder, the AUC(0-inf) is total exposure, with the tail of the curve extrapolated. The low end stands for low exposure, the high end for high exposure. In general, bioavailability refers to dose-corrected exposure relative to a reference, in per cent. Read a high bioavailability as much systemic uptake. A word on the half-life: it is the time needed for the level to fall by half in the phase considered. A low value points to rapid decline. What is called inhibition is the share of the control response that was lost under treatment. Read a low inhibition as little suppression.

T1 sequence (P08069 31-736 limits assumed): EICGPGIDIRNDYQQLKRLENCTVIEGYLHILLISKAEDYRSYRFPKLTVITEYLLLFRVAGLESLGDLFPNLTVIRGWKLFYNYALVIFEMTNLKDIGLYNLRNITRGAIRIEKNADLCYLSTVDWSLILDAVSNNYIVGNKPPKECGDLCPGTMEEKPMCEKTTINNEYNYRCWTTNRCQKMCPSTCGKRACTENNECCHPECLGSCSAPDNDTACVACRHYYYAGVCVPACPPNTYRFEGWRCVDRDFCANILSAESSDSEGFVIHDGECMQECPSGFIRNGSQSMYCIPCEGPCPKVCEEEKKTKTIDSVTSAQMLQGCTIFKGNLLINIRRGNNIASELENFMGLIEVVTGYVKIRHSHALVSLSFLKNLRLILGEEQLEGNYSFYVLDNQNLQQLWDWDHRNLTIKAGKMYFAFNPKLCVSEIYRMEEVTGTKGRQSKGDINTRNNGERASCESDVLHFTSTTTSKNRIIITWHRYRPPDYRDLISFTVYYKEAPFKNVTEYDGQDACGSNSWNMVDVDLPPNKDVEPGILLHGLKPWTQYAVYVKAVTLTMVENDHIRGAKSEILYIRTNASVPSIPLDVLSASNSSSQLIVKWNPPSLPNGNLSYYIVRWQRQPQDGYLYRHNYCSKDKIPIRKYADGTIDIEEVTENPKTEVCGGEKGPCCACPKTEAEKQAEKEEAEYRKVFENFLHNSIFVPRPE
T1 sequence (P08069 741-1367 limits assumed): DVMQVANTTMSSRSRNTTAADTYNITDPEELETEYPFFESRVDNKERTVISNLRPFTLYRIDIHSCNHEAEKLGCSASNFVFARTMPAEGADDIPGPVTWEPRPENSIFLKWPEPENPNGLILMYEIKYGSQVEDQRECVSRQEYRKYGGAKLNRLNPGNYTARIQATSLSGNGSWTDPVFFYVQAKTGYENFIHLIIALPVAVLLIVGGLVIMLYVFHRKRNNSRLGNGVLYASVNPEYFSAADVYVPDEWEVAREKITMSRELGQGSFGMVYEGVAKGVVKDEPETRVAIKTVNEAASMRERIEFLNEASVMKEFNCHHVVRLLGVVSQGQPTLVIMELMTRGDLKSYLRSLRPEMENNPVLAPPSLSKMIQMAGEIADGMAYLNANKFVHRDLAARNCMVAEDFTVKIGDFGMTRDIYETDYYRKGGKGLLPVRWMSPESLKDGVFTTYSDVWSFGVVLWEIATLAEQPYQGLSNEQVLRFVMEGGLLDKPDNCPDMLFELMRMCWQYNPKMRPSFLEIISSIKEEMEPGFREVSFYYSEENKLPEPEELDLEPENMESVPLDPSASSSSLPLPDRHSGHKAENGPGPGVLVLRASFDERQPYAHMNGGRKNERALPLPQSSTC
Tyrosine-protein kinase ABL1 (Homo sapiens), sequence (P00519 whole entry): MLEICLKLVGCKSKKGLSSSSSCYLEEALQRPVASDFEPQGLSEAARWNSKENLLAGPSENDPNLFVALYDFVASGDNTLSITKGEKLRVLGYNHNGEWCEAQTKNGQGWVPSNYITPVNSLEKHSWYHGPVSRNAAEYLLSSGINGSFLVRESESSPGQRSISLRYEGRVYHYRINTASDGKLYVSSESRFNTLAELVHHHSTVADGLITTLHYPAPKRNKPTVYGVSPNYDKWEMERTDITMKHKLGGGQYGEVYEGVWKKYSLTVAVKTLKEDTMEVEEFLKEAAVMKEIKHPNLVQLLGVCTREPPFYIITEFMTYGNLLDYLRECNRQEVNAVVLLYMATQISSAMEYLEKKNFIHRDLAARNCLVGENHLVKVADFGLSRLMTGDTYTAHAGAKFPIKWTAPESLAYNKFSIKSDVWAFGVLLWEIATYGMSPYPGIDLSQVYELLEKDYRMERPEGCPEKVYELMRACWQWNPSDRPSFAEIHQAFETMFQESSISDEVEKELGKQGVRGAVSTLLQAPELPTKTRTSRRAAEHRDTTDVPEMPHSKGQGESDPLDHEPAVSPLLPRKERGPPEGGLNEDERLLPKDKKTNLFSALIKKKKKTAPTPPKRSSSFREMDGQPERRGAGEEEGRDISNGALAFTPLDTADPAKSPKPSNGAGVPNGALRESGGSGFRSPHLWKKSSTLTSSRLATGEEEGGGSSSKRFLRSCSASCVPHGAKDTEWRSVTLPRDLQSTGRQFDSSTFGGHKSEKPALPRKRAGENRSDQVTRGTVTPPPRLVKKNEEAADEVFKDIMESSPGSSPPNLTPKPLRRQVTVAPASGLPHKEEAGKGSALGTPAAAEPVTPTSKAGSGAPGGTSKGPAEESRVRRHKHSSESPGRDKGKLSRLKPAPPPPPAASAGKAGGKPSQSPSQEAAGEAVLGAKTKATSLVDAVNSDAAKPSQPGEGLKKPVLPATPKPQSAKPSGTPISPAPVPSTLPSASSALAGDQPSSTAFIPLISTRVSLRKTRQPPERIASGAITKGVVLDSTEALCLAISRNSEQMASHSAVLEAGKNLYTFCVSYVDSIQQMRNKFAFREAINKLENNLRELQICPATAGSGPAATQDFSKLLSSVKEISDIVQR
Ribosomal protein S6 kinase beta-1 (Homo sapiens), sequence (P23443 whole entry, looked up): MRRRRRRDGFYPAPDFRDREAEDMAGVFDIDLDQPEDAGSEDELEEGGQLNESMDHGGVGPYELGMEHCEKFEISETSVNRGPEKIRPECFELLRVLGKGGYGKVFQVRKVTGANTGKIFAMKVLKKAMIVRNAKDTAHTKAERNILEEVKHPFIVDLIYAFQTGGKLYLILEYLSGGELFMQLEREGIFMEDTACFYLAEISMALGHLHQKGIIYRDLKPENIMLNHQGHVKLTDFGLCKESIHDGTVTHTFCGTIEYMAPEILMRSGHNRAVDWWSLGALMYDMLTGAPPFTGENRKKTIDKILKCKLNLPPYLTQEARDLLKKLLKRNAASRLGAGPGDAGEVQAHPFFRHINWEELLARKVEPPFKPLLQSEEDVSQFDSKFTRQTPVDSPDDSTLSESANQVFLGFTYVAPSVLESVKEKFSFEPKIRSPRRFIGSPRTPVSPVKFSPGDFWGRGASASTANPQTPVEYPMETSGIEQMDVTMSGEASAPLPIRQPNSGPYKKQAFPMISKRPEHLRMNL

Turning to `NC[C@H]1C[C@@H](c2nc(-c3cccc(OCc4ccccc4)c3)c3c(N)nccn32)C1`, the values for the IC50 in data set [1] and in data set [2] were 60 nM and 690 nM, respectively.
The matching figures for `Nc1nccn2c1c(-c1cccc(OCc3ccccc3)c1)nc2[C@H]1CC[C@H](CN2CCC2)CC1`: 81 nM and 398 nM.
As for `Nc1nccn2c1c(-c1cccc(OCc3ccccc3)c1)nc2[C@H]1CC[C@H](C(N)=O)CC1`, in data set [3], the highest level (Cmax) was 2220 nM. In data set [4], this compound had an AUC(0-inf) of 1320 ng·h/mL. This compound came in with a bioavailability in data set [5] of 34%. This compound also had a half-life in data set [6] of 0.63 h.
With `Nc1nccn2c(C3CCC3)nc(-c3cccc(OCc4ccccc4)c3)c12`, the IC50 in data set [1] stood at 606 nM; in data set [2] it was 1160 nM. In addition, the Cmax in data set [3] is 860 nM. This compound also gave an area under the curve AUC(0-inf) in data set [4] of 1760 ng·h/mL. Moreover, the bioavailability in data set [5] came out at 47%. Further, in data set [6], the half-life is 1.3 h.
Consider `NC[C@H]1CC[C@H](c2nc(-c3cccc(OCc4ccccc4)c3)c3c(N)nccn32)CC1`, for which the concentration for half-maximal inhibition (IC50) in data set [1] was determined as 119 nM; in data set [2], 534 nM. This compound also gave a peak concentration (Cmax) in data set [3] of 2850 nM. In data set [4], this compound returned an AUC(0-inf) of 3930 ng·h/mL. Besides, in data set [5], the bioavailability stood at 47%. In addition, the half-life in [6] was 2.29 h. The inhibition (in data set [7]; in the data set listed under Homo sapiens [8]; in the data set listed under Homo sapiens [9]; in [10]; in the data set filed under Homo sapiens [11]; in [12]) was less than 50% in each case. Also, the inhibition (in data set [13]; in [14]; in [15]; in data set [16]; in [17]; in the data set filed under Homo sapiens [18]) was less than 50% each time. The inhibition in [19], in [20] and in data set [21] was less than 50% in each case.
Turning to `Nc1nccn2c(C3CCC3)nc(-c3ccc(Oc4ccccc4)cc3)c12`, the IC50 in data set [1] is greater than 10000 nM.
In the case of `COc1ccc(-c2nc(C3CCC3)n3ccnc(N)c23)cc1OCc1ccccc1`, the IC50 in data set [1] came out at 1350 nM.
With `NC[C@H]1CC[C@@H](c2nc(-c3cccc(OCc4ccccc4)c3)c3c(N)nccn32)CC1`, the IC50 in [1] worked out at 228 nM; in data set [2], 560 nM.
